Assay outcomes as filed in PubChem.
PfM18AAP inh: PfM18AAP enzyme inhibition; AID 1822; 290,000 tested, 1.2% active; inhibition, % at 7.35 µM; recombinant PfM18AAP, H-Glu-NHMec fluorogenic cleavage;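 active = inhibition above the campaign mean inhibition over all tested compounds plus 3 SD, cut at about 28% in these data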
CHOP inhibitor: CHOP inhibition in unfolded protein response. inhibition, % at 10 µM. AID 2732. CHO-K1 CHOP-promoter luciferase, tunicamycin-induced, 15-18 h. 220,000 tested, 3.8% active;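 active = compounds that reduced the stress-induced luciferase reporter signal by more than about 70% of percent inhibition, limit read from the data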
p97 inhibitor: inhibitors of human p97 ATPase. inhibition, % at 8 µM. P55072. recombinant p97 ATPase, Kinase-Glo ATP luminescence, 3 h. 220,000 tested, 0.42% active; in the data active = inhibition above about 15%
Target sequence (P55072 whole entry, looked up): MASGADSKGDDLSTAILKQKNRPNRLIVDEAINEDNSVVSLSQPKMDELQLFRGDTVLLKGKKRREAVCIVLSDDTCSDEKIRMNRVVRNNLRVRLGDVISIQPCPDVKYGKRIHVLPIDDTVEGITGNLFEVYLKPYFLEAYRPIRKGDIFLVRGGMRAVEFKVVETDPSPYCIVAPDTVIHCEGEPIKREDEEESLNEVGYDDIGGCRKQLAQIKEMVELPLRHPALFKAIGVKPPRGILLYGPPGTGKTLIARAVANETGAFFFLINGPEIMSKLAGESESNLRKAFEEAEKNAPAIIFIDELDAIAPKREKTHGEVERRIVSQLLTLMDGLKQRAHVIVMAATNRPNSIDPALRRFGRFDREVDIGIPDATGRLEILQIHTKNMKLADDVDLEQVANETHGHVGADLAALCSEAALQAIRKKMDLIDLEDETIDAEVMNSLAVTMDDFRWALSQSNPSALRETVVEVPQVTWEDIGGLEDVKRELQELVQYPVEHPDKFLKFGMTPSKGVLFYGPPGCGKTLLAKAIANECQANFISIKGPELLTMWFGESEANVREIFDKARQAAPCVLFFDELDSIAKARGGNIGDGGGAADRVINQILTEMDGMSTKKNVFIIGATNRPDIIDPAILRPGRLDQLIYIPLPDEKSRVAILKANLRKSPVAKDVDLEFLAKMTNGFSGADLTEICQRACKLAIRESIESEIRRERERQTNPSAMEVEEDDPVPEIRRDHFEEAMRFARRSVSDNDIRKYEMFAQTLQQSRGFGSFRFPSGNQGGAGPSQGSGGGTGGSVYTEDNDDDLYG
UPR CHOP act: apoptotic UPR (CHOP) activation; CHO-CHOP luciferase reporter, luminescence; percent of tunicamycin response over DMSO baseline; activation, % at 10 µM; 330,000 tested, 0.34% active; AID 449763;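 active = at 10 µM dose, activation of 40% or more, normalized to positive control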
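System: CHO-CHOP luciferase reporter cell line; amount: 500 cells/well; buffer or medium: F12 medium containing 10% fetal bovine serum; incubation: 6 h compound exposure at 37 °C after overnight seeding; measured by: luciferase luminescence after 10 min with Steady-Glo reagent; evaluation: % reporter activation, DMSO baseline versus tunicamycin full activation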
HCV NS3 hel inh: blocks Hepatitis C virus NS3 helicase unwinding; NS3 helicase DNA unwinding, Cy5 molecular beacon fluorescence; inhibition, % at 10.9 µM; 290,000 tested, 0.56% active; AID 1800;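 active = inhibition above the mean of all tested compounds plus 3 SD, set per campaign, cut at about 35% in these data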
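System: Hepatitis C virus NS3 helicase domain fragment enzyme | Reagent: Annealed dual-labelled DNA beacon duplex, ATP-started | Compound dosing: 10.9 µM single point, 0.8% DMSO | Incubation: 1 h reaction at 25 °C, ATP-initiated | Technique: Cy5 fluorescence | Evaluation: Percent inhibition from t60/t0 fluorescence ratio | Benchmarks: Low DMSO, high thioflavine S at 110 µM | Replication: Singlicate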
XBP1 UPR activ: adaptive UPR (XBP1) activation | CHO-XBP1 luciferase reporter, IRE1-XBP1 UPR activation, luminescence; percent of tunicamycin response, DMSO as zero | activation, % at 20 µM | 330,000 tested, 0.33% active;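 active = versus positive control, 20 µM dose yields 30% or more activation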
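Test system: CHO-XBP1 luciferase reporter cells | Buffer or medium: Serum-containing F12 medium, 10% FBS | Schedule: 6 h compound exposure at 37 °C, 5% CO2 | Detection: Steady-Glo luciferase glow luminescence, 10 min after reagent addition | Read-out basis: Activation, % of tunicamycin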
NS3 hel confirm: confirmation of Hepatitis C virus NS3 helicase inhibitors; shares compounds with HCV NS3 hel inh; NS3 helicase DNA unwinding, Cy5 molecular beacon fluorescence; inhibition, % at 10.9 µM; 1,600 tested, 31% active; AID 1943;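 active = inhibition above the mean of all tested compounds plus 3 SD, cutoff set per campaign, cut at about 36% in these data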
FID counter trip: counter-screen for HCV NS3 helicase inhibitors: DNA intercalator displacement; shares compounds with HCV NS3 hel inh; DNA fluorescent intercalator displacement, fluorescence; inhibition, % at 7.9 µM; 1,600 tested, 4% active; AID 1945; in the data active = inhibition above about 37%;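 also: higher means more displacement of ethidium bromide from the DNA hairpin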
Hits are given with their value; - = inactive; . = no result given; ! = a repeat was not active. Most compounds without a hit are left out; they make up all but 4.5% or so of the library.

SMILES	PfM18AAP inh	CHOP inhibitor	p97 inhibitor	UPR CHOP act	HCV NS3 hel inh	XBP1 UPR activ	NS3 hel confirm	FID counter trip
Cc1ccc(S(=O)(=O)N2CCCCC2)cc1NS(=O)(=O)c1ccc(Cl)c(C(=O)O)c1	.	.	.	-	.	-	.	.
Nc1c(S(=O)(=O)O)cc(NC(=O)c2ccccc2)c2c1C(=O)c1ccccc1C2=O	-	.	.	-	81	-	66	61
COc1ccc(/C(C)=N/Nc2cccc(C(=O)O)c2)cc1OC	-	-	-	-	-	-	.	.
CCCCN1Cc2c(nc3cc(-c4ccco4)[nH]n3c2=O)C1=O	-	-	-	-	49	-	-	-
COc1cccc(CNC(=O)Cn2ccc3cc(S(=O)(=O)N4CCCCCC4)ccc32)c1OC	-	.	.	-	-	-	.	.
Cc1cccc(-n2ncc3c(N4CCC5(CC4)OCCO5)ncnc32)c1	.	-	.	-	.	-	.	.
CCN(CC)c1ccc(N=Cc2c(C)[nH]c3ccccc23)cc1	-	97	-	-	38	-	-	39
Cc1ccc(-n2c(C)cc(=O)cc2C)cc1[N+](=O)[O-]	-	.	.	-	-	-	.	.
CCOC(=O)C1CCCN(C(=O)c2cc3c(=O)n(C)c4ccccc4c3n2C)C1 (configuration not stated)	-	-	-	-	74.9	-	-	-
Cc1cc(C2=NNC(=NC3CC3)SC2)c(C)n1-c1c(C)n(C)n(-c2ccccc2)c1=O	-	-	-	-	-	-	.	.
CCC(Cc1ccccc1)NC(=O)C1CC1 (configuration not stated)	-	.	.	-	41	-	-	-
Cc1ccc(-n2c(C)cc(C(=O)NS(=O)(=O)c3ccc(C)cc3)c2C)cc1	-	-	-	-	39	-	43	-
CC(=O)c1sc2ccccc2c1OC(=O)c1ccco1	-	-	-	-	45	-	-	-
COc1cc(OC)c(C(=O)OCC(=O)NC2CCCCCCC2)cc1OC	.	.	.	-	.	-	.	.
Cc1cccn2c(=O)nc(SCC(=O)N3CCC(Cc4ccccc4)CC3)nc12	.	.	.	-	.	-	.	.
COc1cc(C(c2c(C(=O)O)[nH]c3ccccc23)c2c(C(=O)O)[nH]c3ccccc23)ccc1OCc1ccccc1	-	.	.	-	37	-	-	-
CCc1cc(=O)oc2cc(C)c(CN3CCCCC3)c(O)c12	-	-	-	.	36	.	-	-
O=C1c2ccccc2C(=O)N1OS(=O)(=O)c1ccc(F)cc1	-	.	.	.	-	.	.	.
O=C(CNC(=O)c1cccs1)Nc1ncccc1O	.	.	.	-	.	-	.	.
Cc1ccc(S(=O)(=O)NC(=O)c2cc(C)n(C3CC3)c2C)cc1	-	-	-	-	38	-	-	-
Fc1ccc(-c2nc3ccncc3[nH]2)cc1	-	-	-	-	-	-	.	.
Cc1cc(/C=C2\SC(=S)N(C)C2=O)c(C)n1-c1cccc(O)c1	-	-	-	-	83	-	-	-
Cc1ccccc1NC(=S)NCCSc1ccc(Cl)cc1	-	-	-	-	78.3	-	-	-
O=C(CSc1nc2cc([N+](=O)[O-])ccc2n1-c1ccccc1)NCc1ccc2c(c1)OCO2	38	-	-	-	40	-	-	-
C#CCN1C(=O)S/C(=C\c2ccc(-c3ccc(Cl)c(C(=O)O)c3)o2)C1=O	-	.	.	-	40	-	56	-
SMILES	PfM18AAP inh	CHOP inhibitor	p97 inhibitor	UPR CHOP act	HCV NS3 hel inh	XBP1 UPR activ	NS3 hel confirm	FID counter trip
O=C(Cc1ccsc1)OCC(=O)c1ccccc1	.	.	.	-	.	-	.	.
COCCCNC(=O)Cn1cnc(C(=O)Nc2ccc(C)c(C)c2)n1	.	.	.	-	.	-	.	.
CCCc1cc(=O)oc2cc(OCC(=O)NC(Cc3c[nH]c4ccc(O)cc34)C(=O)O)c(Cl)cc12 (configuration not stated)	-	.	.	-	53	-	-	-
COc1ccc(CCN=Cc2c(C)[nH]n(-c3ccc([N+](=O)[O-])cc3)c2=O)cc1OC	-	-	-	-	-	-	.	.
O=C(/C=C/c1ccco1)NC(=S)Nc1cccc(C(=O)O)c1	-	.	.	-	52.1	-	-	-
N#Cc1ccc(C(=O)CN2CCN(c3ccccc3)CC2)cc1	-	.	.	-	-	-	.	.
